Here are results for twelve molecules from ChEMBL document CHEMBL4190288, “Bioactive Azaphilone Derivatives from the Fungus Talaromyces aculeatus” (J Nat Prod, 2017).

The structures appear in SMILES notation. Values after ≈ are worked out from the molar mass of the structure shown. Active and inactive are the calls of the source. The rule behind the calls is not given here. A value given as a limit tells only on which side of the number the result lay.

One assay relates to A549. Description: Cytotoxicity against human A549 cells by SRB assay. Type of assay: functional, cell-based. An outline of the steps:
(§1)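 Cytotoxicity tested on human HL-60, HeLa, A549 and K562 cell lines by a previously referenced method. Adriamycin was the positive control.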
(In general: The SRB assay estimates cell density from bound dye.)

The subject of another assay is Vibrio anguillarum. Put plainly: Antibacterial activity against Vibrio anguillarum after 18 hrs by broth dilution method. The class given is functional. An outline of the steps: (§2)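 Conventional broth dilution MIC assay run on a panel of Gram-positive strains (Micrococcus lysodeikticus, Bacillus cereus, Bacillus megaterium) and Gram-negative strains (Proteus vulgaris, Vibrio anguillarum, Vibrio parahaemolyticus). Ciprofloxacin served as the positive control.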
Background: Broth dilution looks for growth in wells or tubes with falling amounts of substance.

The target in a further assay is Alpha glucosidase (Homo sapiens, UniProt O43451+P10253+P14410+Q2M2H8). Description: Inhibition of alpha-glucosidase (unknown origin) using p-nitrophenyl glycoside as substrate treated 20 mins post substrate addition measured for 1 min by spectrophotometric analysis. Type of assay: protein assay. An outline of the steps:
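In vitro α-glucosidase inhibition measured by a previously referenced procedure.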

The subject of the next assay is HL-60. Put plainly: Cytotoxicity against human HL60 cells by MTT assay. Type of assay: functional, cell-based. An outline of the steps:
as §1

The test system of another assay is HeLa. Description: Cytotoxicity against human HeLa cells by SRB assay. Type of assay: functional, cell-based. An outline of the steps: as §1
The test system of another assay is K562. Put plainly: Cytotoxicity against human K562 cells by MTT assay. The class given is functional, cell-based. An outline of the steps:
as §1

The subject of the next assay is Vibrio parahaemolyticus. Description: Antibacterial activity against Vibrio parahaemolyticus after 18 hrs by broth dilution method. Type of assay: functional. In a few lines: as §2
Another assay concerns Bacillus cereus. Put plainly: Antibacterial activity against Bacillus cereus after 18 hrs by broth dilution method.
A further assay deals with Priestia megaterium. Description: Antibacterial activity against Bacillus megaterium after 18 hrs by broth dilution method.
In another assay the test system is Proteus vulgaris. Description: Antibacterial activity against Proteus vulgaris after 18 hrs by broth dilution method.
The test system of a further assay is Micrococcus luteus. Description: Antibacterial activity against Micrococcus lysodeikticus after 18 hrs by broth dilution method.

For orientation: MIC means the least concentration at which growth counts as inhibited. The low end stands for a more susceptible organism, the high end for a less susceptible organism. The IC50 is the concentration that gives 50% inhibition. A low value points to greater potency. Regarding `Cc1cc(O)cc(O)c1C(=O)O[C@H]1[C@@H]2COC(/C=C/[C@H](C)O)=CC2=CC(=O)[C@@]1(C)O`, the outcome in the assay with A549, in the assay on HL-60, with HeLa and in the assay with K562 was inactive. This molecule also yielded an MIC in the assay with Vibrio anguillarum of over 8.28 µg/mL. The same molecule registered an IC50 on Alpha glucosidase of 78.6 µM.

Turning to `Cc1cc(O)cc(O)c1C(=O)O[C@H]1[C@@H]2COC(/C=C/CO)=CC2=CC(=O)[C@@]1(C)O` [PINOPHILIN B], the outcome with A549, with HL-60, with HeLa and in the assay on K562 was inactive. For the same molecule, the MIC against Vibrio anguillarum was over 8.28 µg/mL. At Alpha glucosidase, the IC50 is over 200 µM.

Regarding `Cc1cc(O)cc(O)c1C(=O)O[C@H]1[C@@H]2COC(/C=C/C=O)=CC2=CC(=O)[C@@]1(C)O`, the outcome in the assay on A549, in the assay on HL-60, in the assay on HeLa and in the assay with K562 was inactive. Also, it took 0.26 µg/mL (≈ 0.649 µM) to inhibit growth against Vibrio anguillarum (MIC). In addition, the IC50 against Alpha glucosidase stood at 22.9 µM.

Consider `Cc1cc(O)cc(O)c1C(=O)O[C@H]1[C@@H]2COC(/C=C/C(=O)O)=CC2=CC(=O)[C@@]1(C)O`, for which the result in the assay on A549, with HL-60, in the assay with HeLa and with K562 was inactive. The molecule also showed an MIC against Vibrio anguillarum of over 8.28 µg/mL. This molecule also returned an IC50 against Alpha glucosidase of over 200 µM.

Take `C/C=C/C1=CC2=CC(=O)[C@@](C)(O)[C@@H](OC(=O)c3c(C)cc(O)cc3O)[C@@H]2CO1`: the result in the assay with A549, in the assay on HL-60, in the assay on HeLa and in the assay with K562 was inactive. Moreover, in the assay with Vibrio anguillarum, the MIC is over 8.28 µg/mL. This molecule also displayed an IC50 against Alpha glucosidase of over 200 µM.

On to `Cc1cc(O)cc(O)c1C(=O)O[C@H]1C2=COC(/C=C/CO)=CC2=CC(=O)[C@@]1(C)O`, for which the outcome in the assay with A549, in the assay on HL-60, in the assay on HeLa and with K562 was inactive. Also, the MIC in the assay on Vibrio anguillarum is over 8.28 µg/mL. On Alpha glucosidase, the IC50 is over 200 µM.

For the molecule `COC(OC)C1=CC2=CC(=O)[C@@](C)(O)[C@@H](OC(=O)c3c(C)cc(O)cc3O)[C@@H]2CO1`, the result in the assay with A549, in the assay with HL-60, in the assay with HeLa and in the assay with K562 was inactive. Further, the MIC in the assay on Vibrio anguillarum is over 8.28 µg/mL. In addition, the 50% inhibitory concentration (IC50) at Alpha glucosidase is over 200 µM.

Turning to `Cc1cc(O)cc(O)c1C(=O)O[C@]1(C)C(=O)C=C2C=C(/C=C/CO)OC=C2C1=O`, the outcome in the assay with A549, in the assay on HL-60, in the assay on HeLa and with K562 was inactive. At Alpha glucosidase, this molecule gave an IC50 of over 200 µM.

`COC(=O)CCC1=CC2=CC(=O)[C@@](C)(O)[C@@H](OC(=O)c3c(C)cc(O)cc3O)[C@@H]2CO1`: the result in the assay on A549, in the assay with HL-60, in the assay on HeLa and with K562 was inactive. In the assay on Vibrio anguillarum, this molecule showed an MIC of over 8.28 µg/mL. For the same molecule, on Alpha glucosidase, the IC50 was over 200 µM.

Turning to `C/C=C/C1=CC2=CC(=O)[C@@](C)(OC(=O)c3c(C)cc(O)cc3O)C(=O)C2=CO1`, the outcome in the assay with A549, in the assay on HL-60, in the assay with HeLa and with K562 was inactive. The molecule also gave a minimum inhibitory concentration (MIC) against Vibrio anguillarum of 0.26 µg/mL (≈ 0.68 µM). For the same molecule, the IC50 on Alpha glucosidase is over 200 µM.

In the case of `COC(=O)C1=CC2=CC(=O)[C@@](C)(O)[C@@H](OC(=O)c3c(C)cc(O)cc3O)[C@@H]2CO1`, the result in the assay with A549, with HL-60, in the assay with HeLa and in the assay with K562 was inactive. The MIC with Vibrio anguillarum is over 8.28 µg/mL. Further, on Alpha glucosidase, the IC50 was over 200 µM.

Turning to `O=C(O)c1cn(C2CC2)c2cc(N3CCNCC3)c(F)cc2c1=O` [CIPROFLOXACIN], the MIC against Vibrio anguillarum was 0.199 to 0.52 µg/mL (≈ 0.601 to 1.57 µM); with Vibrio parahaemolyticus, 0.43 µg/mL (≈ 1.3 µM); against Bacillus cereus, 0.43 µg/mL (≈ 1.3 µM); in the assay with Priestia megaterium it was 1.66 µg/mL (≈ 4.99 µM); against Proteus vulgaris, 0.199 µg/mL (≈ 0.601 µM); with Micrococcus luteus it was 0.099 µg/mL (≈ 0.299 µM).
